This note sets out measurements from ChEMBL document CHEMBL1667743, “Functional in vivo imaging of cysteine cathepsin activity in murine model of inflammation” (Bioorg Med Chem, 2011).

The source made the active and inactive calls. The rule behind the calls is not given here.

Data set [1] concerns the target Matrix metalloproteinase-9 (Homo sapiens) (UniProt P14780). Kind of data set: Activity at MMP9. The method in brief: (§1)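 Recombinant protease (10–40 nM final) incubated with 60.0 µM probe substrate; NIR fluorescence of cleaved quenched probe measured as in the in vitro cathepsin assay (λex 710 nm, λem 767 nm).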
In data set [2] the test system is Mus musculus. Briefly: Activity at cathepsin S in zymosan-induced inflammatory paw edema mouse model assessed as ipsi/contralateral paw fluorescent signal at 20 uM, iv after 10 mins. The class given is functional, organism-based. A digest of the protocol: (§2)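 Mice given zymosan in one hind paw (n = 3); 24 h later 20 µM probe in PBS iv via tail vein (800 nmol/kg). Under 1.5–2% isoflurane, body temperature held with heating pads; tail and upper body masked; images at 10 min, 1, 3, 6, 24 h; identical ROIs over both hind paws, ipsi/contralateral ratio.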

Data set [3] concerns the target Matrix metalloproteinase-14 (Homo sapiens) (UniProt P50281). Briefly: Activity at MMP14. The method in brief:
as §1

In data set [4] the target is Neutrophil collagenase (Homo sapiens) (UniProt P22894). Kind of data set: Activity at MMP8. The method in brief: as §1
Data set [5] has as its system Mus musculus. Briefly: Activity at cathepsin S in zymosan-induced inflammatory paw edema mouse model assessed as ipsi/contralateral paw fluorescent signal at 13.3 uM, iv after 24 hrs. The class given is functional, organism-based.
Data set [6] relates to Mus musculus. Kind of data set: Activity at cathepsin S in zymosan-induced inflammatory paw edema mouse model assessed as ipsi/contralateral paw fluorescent signal at 20 uM, iv after 180 mins. The class given is functional, organism-based. A digest of the protocol: as §2
Data set [7] relates to Mus musculus. Briefly: Activity at cathepsin S in zymosan-induced inflammatory paw edema mouse model assessed as ipsi/contralateral paw fluorescent signal at 20 uM, iv in presence of Dexamethasone. The class given is functional, organism-based. The method in brief: (§3)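 Zymosan paw inflammation; groups n = 3. Dexamethasone 10 mg/kg oral in 0.6% methylcellulose/0.5% Tween80 1 day before zymosan, shortly after, and 1 h before probe; or E-64 10 or 30 mg/kg ip in 40% DMSO/PBS 2 days and 1 day before, shortly after zymosan, and 1 h before probe. Probe 20 µM iv (800 nmol/kg) 24 h post-zymosan; ipsi/contralateral paw fluorescence imaged.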

For data set [8], the system named is Mus musculus. Briefly: Activity at cathepsin S in zymosan-induced inflammatory paw edema mouse model assessed as ipsi/contralateral paw fluorescent signal at 20 uM, iv in presence of 10 to 30 ug/ml E-64. The class given is functional, organism-based. Particulars: in the assay text read “10 to 30 mg/kg” for “10 to 30 ug/ml”. A digest of the protocol:
as §3

Data set [9] deals with Stromelysin-1 (Homo sapiens) (UniProt P08254). Kind of data set: Activity at MMP3. A digest of the protocol: as §1
The test system of data set [10] is CC(C)(C)OC(=O)NCC[C@H](NC(=O)[C@H](CC1CCCCC1)NC(=O)N1CCOCC1)C(=O)NCCNC(=O)OCC1c2ccccc2-c2ccccc21. Kind of data set: Activity at recombinant cathepsin B. A digest of the protocol:
(§4)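 Active-site-titrated (E-64) recombinant human cathepsins B, L, S and in-house cathepsin K, 10 nM final in pH 6.5 acetate/HEPES buffer with 300 mM NaCl, 0.001% Pluronic and L-cysteine; DMSO-dissolved Cy7/BHQ-3 quenched substrate 0.8–40 µM final (DMSO ≤1%); fluorescence read at 25 °C (λex 710, λem 767 nm); steady-state data fitted by non-linear least squares to Michaelis–Menten with substrate inhibition.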

The test system is the same in data set [11]. Briefly: Ratio of Kcat/Km for recombinant cathepsin B. The method in brief: as §4

Neutrophil collagenase (Homo sapiens), sequence (P22894 101-467 limits assumed): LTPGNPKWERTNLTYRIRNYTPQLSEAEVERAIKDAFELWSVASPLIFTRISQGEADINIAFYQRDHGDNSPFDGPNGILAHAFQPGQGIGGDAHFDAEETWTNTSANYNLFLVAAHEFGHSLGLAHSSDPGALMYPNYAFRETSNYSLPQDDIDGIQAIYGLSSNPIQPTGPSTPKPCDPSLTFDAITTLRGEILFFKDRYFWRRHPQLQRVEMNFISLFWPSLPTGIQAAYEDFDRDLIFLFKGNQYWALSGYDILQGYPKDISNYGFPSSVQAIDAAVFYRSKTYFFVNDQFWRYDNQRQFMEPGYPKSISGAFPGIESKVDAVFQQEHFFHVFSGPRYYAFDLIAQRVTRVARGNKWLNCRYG
Matrix metalloproteinase-9 (Homo sapiens), sequence (P14780 whole entry): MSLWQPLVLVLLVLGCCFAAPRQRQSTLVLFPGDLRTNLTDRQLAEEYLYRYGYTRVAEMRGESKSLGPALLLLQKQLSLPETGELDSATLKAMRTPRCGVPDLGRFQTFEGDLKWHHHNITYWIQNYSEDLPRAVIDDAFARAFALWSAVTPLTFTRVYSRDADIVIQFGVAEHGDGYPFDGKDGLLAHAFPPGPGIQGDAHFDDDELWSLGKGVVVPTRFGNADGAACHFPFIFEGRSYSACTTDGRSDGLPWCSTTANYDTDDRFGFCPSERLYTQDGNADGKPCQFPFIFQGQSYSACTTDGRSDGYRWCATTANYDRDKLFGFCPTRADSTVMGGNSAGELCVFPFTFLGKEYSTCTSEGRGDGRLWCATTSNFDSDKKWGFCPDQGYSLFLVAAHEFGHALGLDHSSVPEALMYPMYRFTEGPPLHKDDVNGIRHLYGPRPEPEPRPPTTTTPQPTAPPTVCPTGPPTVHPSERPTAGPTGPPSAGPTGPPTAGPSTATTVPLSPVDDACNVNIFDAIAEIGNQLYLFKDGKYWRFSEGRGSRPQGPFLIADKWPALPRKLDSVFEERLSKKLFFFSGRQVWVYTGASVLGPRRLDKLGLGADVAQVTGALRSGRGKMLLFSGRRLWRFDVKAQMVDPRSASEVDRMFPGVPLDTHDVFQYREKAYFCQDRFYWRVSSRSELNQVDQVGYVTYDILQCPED
Stromelysin-1 (Homo sapiens), sequence (P08254 100-477 limits assumed): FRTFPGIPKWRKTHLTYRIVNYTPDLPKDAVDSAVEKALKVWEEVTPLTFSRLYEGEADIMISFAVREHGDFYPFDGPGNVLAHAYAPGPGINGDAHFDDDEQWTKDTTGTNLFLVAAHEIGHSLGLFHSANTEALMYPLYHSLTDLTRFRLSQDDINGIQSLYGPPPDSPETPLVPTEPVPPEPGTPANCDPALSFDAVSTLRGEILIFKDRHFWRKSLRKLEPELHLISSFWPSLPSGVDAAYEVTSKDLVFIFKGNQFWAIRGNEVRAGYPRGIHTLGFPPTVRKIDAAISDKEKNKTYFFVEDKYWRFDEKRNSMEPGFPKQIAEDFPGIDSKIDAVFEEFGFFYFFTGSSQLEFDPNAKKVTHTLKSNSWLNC

Turning to `CCN(CC)c1ccc2nc3ccc(/N=N/c4ccc(N(C)CCCC(=O)NCCNC(=O)[C@H](CCNC(=O)CCCCCN5\C(=C/C=C/C=C/C=C/C6N(CC)c7ccc(S(=O)(=O)O)cc7C6(C)C)C(C)(C)c6cc(S(=O)(=O)[O-])ccc65)NC(=O)[C@H](CC5CCCCC5)NC(=O)N5CCOCC5)cc4)cc3[n+](-c3ccccc3)c2c1` (stereo partly specified), the outcome (in data set [1]; in [3]; in data set [4]; with Mus musculus [7]; in the data set with Mus musculus [8]; in [9]) was inactive. In addition, the outcome with Mus musculus [2], with Mus musculus [5] and in the data set on Mus musculus [6] was Active.

Regarding “Cathepsin B (Homo sapiens) (from UniProt P07858)”, the Km (usually the substrate concentration at which the rate is half of its maximum) in data set [10] was determined as 3.2 mM. In addition, the kcat/Km (in general, the second-order rate constant that governs catalysis at low substrate concentration) in data set [11] was determined as 332 M⁻¹ s⁻¹.
